Results on 14 molecules are retold here after ChEMBL document CHEMBL1287724, “Discovery of INCB3344, a potent, selective and orally bioavailable antagonist of human and murine CCR2” (Bioorg Med Chem Lett, 2010).

Data set [1] concerns the target C-C chemokine receptor type 2 (Mus musculus, UniProt P51683). In words: Displacement of [125I]MCP1 from mouse CCR2 after 30 mins by gamma counter. For orientation: In a radioligand displacement assay an active substance lowers the binding of a labelled ligand.
Data set [2] addresses C-C chemokine receptor type 2 (Homo sapiens, UniProt P41597). As to the kind of experiment: Displacement of [125I]MCP1 from human CCR2 after 30 mins by gamma counter.
Data set [3] can be described thus: Protein binding in human serum assessed as unbound fraction. The conditions noted are these: read-out: PB. The data set is classed as ADME, cell-free.
The nature of data set [4]: Protein binding in mouse serum assessed as unbound fraction. In kind it is ADME, cell-free. The settings on record: read-out: PB.
For the next data set, the target named is T1, CCR2 protein (Macaca fascicularis, UniProt Q6Y3N0).
T1 sequence (Q6Y3N0 whole entry): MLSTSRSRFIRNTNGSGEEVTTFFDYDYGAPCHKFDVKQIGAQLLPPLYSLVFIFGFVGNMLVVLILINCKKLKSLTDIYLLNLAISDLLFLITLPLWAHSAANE
As to the kind of experiment: Inhibition of cynomolgus CCR2.

The nature of data set [5]: AUC in BALB/c mouse at 10 mg/kg, po. The data set is classed as ADME, organism-based. Further details: dose 10 mg/kg, route oral. The conditions noted are these: plasma.
In data set [6] the target is T2, C-C chemokine receptor type 2 (Rattus norvegicus, UniProt O55193).
T2 sequence (O55193 whole entry): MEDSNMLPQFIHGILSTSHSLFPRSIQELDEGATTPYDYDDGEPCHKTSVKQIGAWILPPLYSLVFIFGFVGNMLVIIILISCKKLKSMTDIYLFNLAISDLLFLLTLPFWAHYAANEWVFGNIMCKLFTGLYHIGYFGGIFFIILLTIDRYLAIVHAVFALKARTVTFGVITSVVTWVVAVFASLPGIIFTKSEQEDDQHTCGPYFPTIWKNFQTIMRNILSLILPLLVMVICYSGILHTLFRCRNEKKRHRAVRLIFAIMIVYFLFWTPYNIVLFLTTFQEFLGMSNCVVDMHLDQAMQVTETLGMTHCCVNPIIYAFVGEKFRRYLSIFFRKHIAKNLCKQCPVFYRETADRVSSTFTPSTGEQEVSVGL
As to the kind of experiment: Inhibition of rat CCR2.

Data set [7] is described as follows: Half life in CD-1 mouse at 5 mg/kg, iv. The data set is classed as ADME, organism-based. More on the design: dose 5 mg/kg, route intravenous. The settings on record: in vivo. The method in brief: (§1)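 CD-1 mice dosed intravenously at 5 mg/kg and orally at 10 mg/kg. Clearance, steady-state volume of distribution and half-life were taken from the iv arm. Cmax and AUC were taken from the po arm. Oral bioavailability was derived from the po and iv exposures.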

The nature of data set [8]: Cmax in BALB/c mouse at 10 mg/kg, po. The data set is classed as ADME, organism-based. More on the design: dose 10 mg/kg, route oral. The settings on record: in vivo.
A short description of data set [9]: Clearance in CD-1 mouse at 5 mg/kg, iv. The data set is classed as ADME, organism-based. More on the design: dose 5 mg/kg, route intravenous. The conditions noted are these: in vivo. The method in brief:
as §1

The nature of data set [10]: Oral bioavailability in CD-1 mouse at 10 mg/kg, po. The data set is classed as ADME, organism-based. The settings on record: in vivo. The method in brief:
as §1

Data set [11] concerns the target Voltage-gated inwardly rectifying potassium channel KCNH2 (Homo sapiens, UniProt Q12809).
The nature of data set [12]: Cmax in CD-1 mouse at 10 mg/kg, po. More on the design: dose 10 mg/kg, route oral. The data set is classed as ADME, organism-based. The conditions noted are these: in vivo. The method in brief: as §1
The target of data set [13] is T3, C-C chemokine receptor type 1 (Mus musculus, UniProt P51675).
T3 sequence (P51675 whole entry): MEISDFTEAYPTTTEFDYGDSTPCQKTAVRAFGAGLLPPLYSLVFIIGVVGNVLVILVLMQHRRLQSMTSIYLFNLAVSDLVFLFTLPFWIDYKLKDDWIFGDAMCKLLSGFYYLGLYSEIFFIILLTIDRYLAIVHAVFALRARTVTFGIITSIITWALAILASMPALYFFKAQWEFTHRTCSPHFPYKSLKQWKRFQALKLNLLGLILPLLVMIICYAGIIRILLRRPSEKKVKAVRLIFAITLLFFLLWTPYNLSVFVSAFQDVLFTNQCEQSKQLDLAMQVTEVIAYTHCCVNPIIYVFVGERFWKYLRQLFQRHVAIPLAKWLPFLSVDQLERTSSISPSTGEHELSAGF
As to the kind of experiment: Inhibition of mouse CCR1.

In another data set the test system is Mus musculus. As to the kind of experiment: Volume of distribution at steady state in CD-1 mouse at 5 mg/kg, iv. The data set is classed as ADME, organism-based. More on the design: dose 5 mg/kg, route intravenous. The conditions noted are these: in vivo. The method in brief:
as §1

Data set [14] addresses C-C chemokine receptor type 5 (Mus musculus, UniProt P51682). As to the kind of experiment: Inhibition of mouse CCR5.
The nature of data set [15]: AUC in CD-1 mouse at 10 mg/kg, po. The data set is classed as ADME, organism-based. Further details: dose 10 mg/kg, route oral. The settings on record: plasma. The method in brief:
as §1

What is called IC50 is the midpoint of a concentration-inhibition curve. Higher therefore signals lower potency. A word on the AUC: it is concentration integrated over time. Lower therefore signals low exposure. In general, half-life refers to the time in which the quantity being followed falls by half. A higher half-life goes with slow loss. Usually Cmax stands for the peak of the concentration-time curve. The clearance is the volume of plasma or blood freed of the substance per unit of time. A high value points to a high capacity for elimination. The bioavailability is dose-corrected exposure relative to a reference, in per cent. Higher therefore signals much systemic uptake. Usually Vdss stands for a proportionality between amount in the body and measured concentration, not a real space.

Sequence of C-C chemokine receptor type 2 (Mus musculus, UniProt P51683) (P51683 whole entry): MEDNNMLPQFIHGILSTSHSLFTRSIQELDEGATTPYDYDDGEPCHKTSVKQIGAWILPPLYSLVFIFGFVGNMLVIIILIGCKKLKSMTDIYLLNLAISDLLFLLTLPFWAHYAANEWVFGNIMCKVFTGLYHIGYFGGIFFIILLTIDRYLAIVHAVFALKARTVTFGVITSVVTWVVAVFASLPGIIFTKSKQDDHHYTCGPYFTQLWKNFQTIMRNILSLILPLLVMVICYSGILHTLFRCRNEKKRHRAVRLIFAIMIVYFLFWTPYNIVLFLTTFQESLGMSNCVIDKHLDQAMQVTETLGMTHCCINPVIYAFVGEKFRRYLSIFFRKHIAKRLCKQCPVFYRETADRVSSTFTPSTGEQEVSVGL
Sequence of C-C chemokine receptor type 2 (Homo sapiens, UniProt P41597) (P41597 whole entry): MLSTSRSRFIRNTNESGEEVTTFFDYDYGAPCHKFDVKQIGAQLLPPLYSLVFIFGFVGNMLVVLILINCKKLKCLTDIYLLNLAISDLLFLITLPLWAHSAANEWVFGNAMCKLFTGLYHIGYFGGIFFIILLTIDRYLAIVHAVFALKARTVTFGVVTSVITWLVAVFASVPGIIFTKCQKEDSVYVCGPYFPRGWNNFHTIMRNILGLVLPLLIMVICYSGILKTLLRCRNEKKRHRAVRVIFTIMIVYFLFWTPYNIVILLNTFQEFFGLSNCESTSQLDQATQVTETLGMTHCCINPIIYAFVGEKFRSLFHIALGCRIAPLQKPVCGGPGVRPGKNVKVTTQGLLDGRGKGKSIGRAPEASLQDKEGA
Sequence of Voltage-gated inwardly rectifying potassium channel KCNH2 (Q12809 whole entry): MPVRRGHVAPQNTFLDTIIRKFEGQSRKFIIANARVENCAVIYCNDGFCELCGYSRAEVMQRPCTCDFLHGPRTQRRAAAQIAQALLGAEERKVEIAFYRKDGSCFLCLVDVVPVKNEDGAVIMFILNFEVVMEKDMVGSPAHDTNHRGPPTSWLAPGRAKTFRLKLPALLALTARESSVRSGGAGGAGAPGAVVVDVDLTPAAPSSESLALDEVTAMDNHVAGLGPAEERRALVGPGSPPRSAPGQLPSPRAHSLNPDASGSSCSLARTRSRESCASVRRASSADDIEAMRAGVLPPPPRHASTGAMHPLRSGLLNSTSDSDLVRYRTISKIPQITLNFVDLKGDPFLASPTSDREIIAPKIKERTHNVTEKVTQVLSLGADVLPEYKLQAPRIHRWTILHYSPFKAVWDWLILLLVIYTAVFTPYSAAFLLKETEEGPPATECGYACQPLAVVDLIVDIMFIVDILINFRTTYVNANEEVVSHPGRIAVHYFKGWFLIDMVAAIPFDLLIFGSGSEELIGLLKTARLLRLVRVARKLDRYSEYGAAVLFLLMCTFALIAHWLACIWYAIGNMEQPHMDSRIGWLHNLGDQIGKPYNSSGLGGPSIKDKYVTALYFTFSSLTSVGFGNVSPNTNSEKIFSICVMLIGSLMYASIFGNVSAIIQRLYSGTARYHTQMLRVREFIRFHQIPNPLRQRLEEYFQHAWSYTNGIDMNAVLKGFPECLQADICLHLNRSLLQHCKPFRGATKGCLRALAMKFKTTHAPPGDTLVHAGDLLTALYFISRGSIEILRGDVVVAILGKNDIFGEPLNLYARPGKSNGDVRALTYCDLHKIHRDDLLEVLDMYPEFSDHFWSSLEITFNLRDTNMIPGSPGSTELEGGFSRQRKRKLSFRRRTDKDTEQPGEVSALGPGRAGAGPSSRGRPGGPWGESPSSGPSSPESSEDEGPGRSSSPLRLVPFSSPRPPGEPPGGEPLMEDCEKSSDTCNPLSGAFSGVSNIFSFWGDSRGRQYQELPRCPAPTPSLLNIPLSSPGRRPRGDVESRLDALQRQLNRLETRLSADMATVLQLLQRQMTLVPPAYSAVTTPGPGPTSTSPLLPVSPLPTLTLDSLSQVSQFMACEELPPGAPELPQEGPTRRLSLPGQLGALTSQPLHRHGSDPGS
Sequence of C-C chemokine receptor type 5 (P51682 whole entry): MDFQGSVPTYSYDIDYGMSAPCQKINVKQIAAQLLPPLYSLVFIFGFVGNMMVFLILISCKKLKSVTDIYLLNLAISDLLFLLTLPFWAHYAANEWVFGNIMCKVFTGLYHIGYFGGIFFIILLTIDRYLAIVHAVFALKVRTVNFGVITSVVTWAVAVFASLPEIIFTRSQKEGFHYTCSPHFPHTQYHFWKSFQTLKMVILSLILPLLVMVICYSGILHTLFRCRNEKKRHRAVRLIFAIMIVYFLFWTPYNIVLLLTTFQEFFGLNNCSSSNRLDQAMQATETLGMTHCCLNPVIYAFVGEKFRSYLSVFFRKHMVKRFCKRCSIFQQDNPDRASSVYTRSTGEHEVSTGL

For the molecule `O=C(CNC(=O)c1cccc(C(F)(F)F)c1)N[C@H]1CN([C@H]2CC[C@@H](c3ccccc3)CC2)C[C@@H]1OCc1ccccc1`, the IC50 came out at 51 nM in [1] and 17 nM in data set [2].
For the molecule `CCO[C@H]1CN([C@H]2CC[C@@](O)(c3ccccc3)CC2)C[C@@H]1NC(=O)CNC(=O)c1cccc(C(F)(F)F)c1`, the fraction unbound in data set [3] was 0.26; in data set [4] it was 0.18. In addition, the figures for the IC50 in [1] and in data set [2] were 10 nM and 2.3 nM, respectively.
Turning to `CCO[C@H]1CN([C@H]2CC[C@@](O)(c3ccc(C)cc3)CC2)C[C@@H]1NC(=O)CNC(=O)c1cccc(C(F)(F)F)c1`, the fraction unbound in data set [4] turned out to be 0.079. Also, the values for the IC50 in data set [1] and in data set [2] were 2.1 nM and 2.3 nM, respectively.
Consider `CCO[C@H]1CN([C@H]2CC[C@@](O)(c3ccc4c(c3)OCO4)CC2)C[C@@H]1NC(=O)CNC(=O)c1cccc(C(F)(F)F)c1`, for which the results for the fraction unbound in data set [3] and in data set [4] were 0.24 and 0.15, respectively. In addition, the IC50 on CCR2 protein was 16 nM; in data set [6], 7.3 nM; in data set [11], 13000 nM; in [13] it was > 1000 nM; in data set [14], > 3000 nM. In addition, the AUC in data set [5] was found to be 3.89 µM·h; in [15], 2.66 µM·h. The same molecule showed a half-life in [7] of 1 h. The peak concentration (Cmax) in data set [8] came out at 961 nM; in data set [12], 1890 nM. In data set [9], the clearance was 85 mL/min/kg. Moreover, in data set [10], the bioavailability turned out to be 47%. Further, the Vdss in the data set with Mus musculus amounted to 2.8 L/kg.
`O=C(CNC(=O)c1cccc(C(F)(F)F)c1)N[C@H]1CN([C@H]2CC[C@@H](c3ccccc3)C2)C[C@@H]1O` gave an IC50 in data set [2] of 120 nM.
`O=C(CNC(=O)c1cccc(C(F)(F)F)c1)N[C@H]1CN([C@H]2CC[C@H](c3ccccc3)C2)C[C@@H]1O`: in [2], the IC50 was > 1000 nM.
Same read-out and setting: the result for `O=C(CNC(=O)c1cccc(C(F)(F)F)c1)N[C@H]1CN([C@H]2CCC[C@@H](c3ccccc3)C2)C[C@@H]1O` reads > 1000 nM.
The same measure, in the same setting: the result for `O=C(CNC(=O)c1cccc(C(F)(F)F)c1)N[C@H]1CN([C@H]2CCC[C@H](c3ccccc3)C2)C[C@@H]1O` reads > 1000 nM.
Consider `O=C(CNC(=O)c1cccc(C(F)(F)F)c1)N[C@H]1CN([C@H]2CC[C@@H](c3ccccc3)CC2)C[C@@H]1O`, for which the fraction unbound in data set [3] was found to be 0.026. For the same molecule, the IC50 in data set [1] worked out at 186 nM; in data set [2], 7.4 nM.
For the molecule `O=C(CNC(=O)c1cccc(C(F)(F)F)c1)N[C@H]1CN([C@H]2CC[C@H](c3ccccc3)CC2)C[C@@H]1O`, the IC50 in data set [2] was > 1000 nM.
Take `O=C(CNC(=O)c1cccc(C(F)(F)F)c1)N[C@H]1CN(C2CCN(c3ccccc3)CC2)C[C@@H]1O`: in [2], the IC50 was 649 nM.
As for `CCO[C@H]1CN([C@H]2CC[C@@H](c3ccccc3)CC2)C[C@@H]1NC(=O)CNC(=O)c1cccc(C(F)(F)F)c1`, the fraction unbound in data set [3] was < 0.005; in data set [4] it was 0.023. Moreover, the IC50 in data set [1] turned out to be 1.9 nM; in [2] it was 0.95 nM.
Turning to `CCCO[C@H]1CN([C@H]2CC[C@@H](c3ccccc3)CC2)C[C@@H]1NC(=O)CNC(=O)c1cccc(C(F)(F)F)c1`, the figures for the IC50 in [1] and in data set [2] were 1.9 nM and 2.9 nM, respectively.
For `CCCCO[C@H]1CN([C@H]2CC[C@@H](c3ccccc3)CC2)C[C@@H]1NC(=O)CNC(=O)c1cccc(C(F)(F)F)c1`, the IC50 in data set [1] turned out to be 54 nM; in [2], 47 nM.
